Reference: ChEMBL document CHEMBL3734686, “Synthesis, Photophysical Properties, and Biological Evaluation of trans-Bisthioglycosylated Tetrakis(fluorophenyl)chlorin for Photodynamic Therapy” (J Med Chem, 2015)
pEC50: −log10 of the molar value. Activity calls are given as the source filed them.

Experiments:
[1] = Photocytotoxicity against rat RGK1 cells assessed as cell survival preincubated for 24 hrs followed by irradiation at 16 J/cm2 measured at 24 hrs by WST-8 assay; type: functional, cell-based; settings: RGK1, light or radiation study
Method in brief: (§1)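 Cells (5 × 10^3/well) in DMEM with 10% FCS, 24 h at 37°C, 5% CO2; photosensitizer 1–50000 nM (1% DMSO final) for 24 h, washed, fresh medium. Irradiated with 100-W halogen lamp through λ>500 nm or λ>600 nm cutoff filter to 16 J·cm−2; WST-8 absorbance at 450 nm 24 h later, survival normalized to no-drug wells.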

4T1 = assay: Antitumor activity against mouse 4T1 cells implanted in BALB/c mouse at 0.045 mg/kg, ip assessed as tumor growth inhibition administered for 48 hrs followed by irradiation at 40 mW/cm2 measured after 7 days; type: functional, organism-based
Method in brief: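 Female BALB/c mice carried 4T1 thigh tumours (1 × 10^6 cells) of 50–60 mm3. They were dosed i.p. at 250–31.25 nmol·kg−1 in ethanol/PEG400/H2O (2/3/5) containing 0.1% DMSO and kept dark. At 48 h the tumour was irradiated with a 100-W halogen lamp at 40 mW·cm−2 for 20.1 min. Tumour size was measured daily by caliper as length × width²/2 and normalised to day 0.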

[2] = Drug uptake in BALB/c mouse large intestine implanted with mouse 4T1 cells assessed per gram of tissue at 0.18 mg/kg, ip after 72 hrs by HPLC-based fluorescence analysis; type: ADME, organism-based; settings: in vivo
Method in brief: (§2)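 Female BALB/c mice bearing 4T1 thigh tumours received an i.p. dose in ethanol/PEG400/H2O (2/3/5) with 0.1% DMSO, or in saline, and were kept dark until killed. Tissues were weighed (100 mg), homogenised in CH3OH/DMSO/H2O (32/8/1) and centrifuged twice at 2300×g at 4°C. Supernatants were analysed by HPLC with fluorescence detection (λex 404/λem 654 nm or λex 400/λem 666 nm). n = 3 per time point.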

Lung [3] = assay: Drug uptake in BALB/c mouse lung implanted with mouse 4T1 cells assessed per gram of tissue at 0.18 mg/kg, ip after 72 hrs by HPLC-based fluorescence analysis; type: ADME, organism-based; settings: in vivo; method in brief: as §2
Kidney [4] = assay: Drug uptake in BALB/c mouse kidney implanted with mouse 4T1 cells assessed per gram of tissue at 0.18 mg/kg, ip after 72 hrs by HPLC-based fluorescence analysis; type: ADME, organism-based; settings: in vivo; method in brief: as §2
Muscle tissue = assay: Drug uptake in BALB/c mouse muscle implanted with mouse 4T1 cells assessed per gram of tissue at 0.18 mg/kg, ip after 6 hrs by HPLC-based fluorescence analysis; type: ADME, organism-based; settings: in vivo; method in brief: as §2
Kidney [5] = assay: Drug uptake in BALB/c mouse kidney implanted with mouse 4T1 cells assessed per gram of tissue at 0.18 mg/kg, ip after 48 hrs by HPLC-based fluorescence analysis; type: ADME, organism-based; settings: in vivo; method in brief: as §2
Stomach = assay: Drug uptake in BALB/c mouse stomach implanted with mouse 4T1 cells assessed per gram of tissue at 0.18 mg/kg, ip after 24 hrs by HPLC-based fluorescence analysis; type: ADME, organism-based; settings: in vivo
Method in brief: (§3)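 Female BALB/c mice with 4T1 cells (1 × 10^6 in HBSS) implanted in left rear thigh; single i.p. dose, 7 in ethanol/PEG400/H2O (2/3/5) with 0.1% DMSO, mono-L-aspartyl chlorin e6 in saline; kept dark until sacrifice. Tissues washed, frozen, homogenized in CH3OH/DMSO/H2O (32/8/1), centrifuged 2300×g; supernatant analysed by HPLC with fluorescence detection; three animals per time point.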

Liver = assay: Drug uptake in BALB/c mouse liver implanted with mouse 4T1 cells assessed per gram of tissue at 0.18 mg/kg, ip after 24 hrs by HPLC-based fluorescence analysis; type: ADME, organism-based; settings: in vivo; method in brief: as §2
[6] = Drug uptake in BALB/c mouse small intestine implanted with mouse 4T1 cells assessed per gram of tissue at 0.18 mg/kg, ip after 72 hrs by HPLC-based fluorescence analysis; type: ADME, organism-based; settings: in vivo; method in brief: as §3
Kidney [7] = assay: Drug uptake in BALB/c mouse kidney implanted with mouse 4T1 cells assessed per gram of tissue at 0.18 mg/kg, ip after 24 hrs by HPLC-based fluorescence analysis; type: ADME, organism-based; settings: in vivo; method in brief: as §2
Lung [8] = assay: Drug uptake in BALB/c mouse lung implanted with mouse 4T1 cells assessed per gram of tissue at 0.18 mg/kg, ip after 6 hrs by HPLC-based fluorescence analysis; type: ADME, organism-based; settings: in vivo; method in brief: as §2
[9] = Photocytotoxicity against human U87 cells assessed as cell survival preincubated for 24 hrs followed by irradiation at 16 J/cm2 measured at 24 hrs by WST-8 assay; type: functional, cell-based, U-87MG ATCC; settings: U-87 MG, light or radiation study; method in brief: as §1
HeLa = assay: Dark cytotoxicity against human HeLa cells at 0.5 uM assessed as cell survival preincubated for 24 hrs measured by WST-8 assay in absence of photoirradiation; type: cell-based
Method in brief: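 HeLa cells were seeded at 5 × 10^3 per well in DMEM with 10% FCS and grown for 24 h at 37°C. They were then exposed for 24 h to 0.5 µM photosensitizer (1% DMSO final), washed, and not irradiated. Viability was read 24 h later by WST-8 absorbance at 450 nm and expressed as percent of untreated wells.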

Urinary bladder = assay: Drug uptake in BALB/c mouse bladder implanted with mouse 4T1 cells assessed per gram of tissue at 0.18 mg/kg, ip after 72 hrs by HPLC-based fluorescence analysis; type: ADME, organism-based; settings: in vivo; method in brief: as §2
Kidney [10] = assay: Drug uptake in BALB/c mouse kidney implanted with mouse 4T1 cells assessed per gram of tissue at 0.18 mg/kg, ip after 12 hrs by HPLC-based fluorescence analysis; type: ADME, organism-based; settings: in vivo; method in brief: as §2
Zone of skin = assay: Drug uptake in BALB/c mouse skin implanted with mouse 4T1 cells assessed per gram of tissue at 0.18 mg/kg, ip after 12 hrs by HPLC-based fluorescence analysis; type: ADME, organism-based; settings: in vivo; method in brief: as §3
Heart = assay: Drug uptake in BALB/c mouse heart implanted with mouse 4T1 cells assessed per gram of tissue at 0.18 mg/kg, ip after 6 hrs by HPLC-based fluorescence analysis; type: ADME, organism-based; settings: in vivo; method in brief: as §2
[11] = Drug uptake in BALB/c mouse small intestine implanted with mouse 4T1 cells assessed per gram of tissue at 0.18 mg/kg, ip after 48 hrs by HPLC-based fluorescence analysis; type: ADME, organism-based; settings: in vivo; method in brief: as §3
[12] = Drug uptake in nucleus of human Hela cells at 0.5 uM preincubated for 24 hrs followed by MitoTracker Green FM addition for 30 mins by CSLM analysis; type: ADME, cell-based; settings: 0.5 h
Method in brief: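 HeLa cells (1 × 10^4) plated 24 h, incubated 24 h with 0.5 µM final photosensitizer (1% DMSO), washed, stained 30 min with 250 nM MitoTracker Green FM in HBSS at 37°C, fixed in 4% paraformaldehyde. Confocal imaging: red λex 488/λem 650 nm; green λex 488/λem 505–530 nm.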

Spleen = assay: Drug uptake in BALB/c mouse spleen implanted with mouse 4T1 cells assessed per gram of tissue at 0.18 mg/kg, ip after 24 hrs by HPLC-based fluorescence analysis; type: ADME, organism-based; settings: in vivo; method in brief: as §3
U-251 = assay: Photocytotoxicity against human U251 cells assessed as cell survival preincubated for 24 hrs followed by irradiation at 16 J/cm2 measured at 24 hrs by WST-8 assay; type: functional, cell-based; settings: U-251, light or radiation study; method in brief: as §1
[13] = Drug uptake in BALB/c mouse large intestine implanted with mouse 4T1 cells assessed per gram of tissue at 0.18 mg/kg, ip after 48 hrs by HPLC-based fluorescence analysis; type: ADME, organism-based; settings: in vivo; method in brief: as §2

Drug uptake [2]: 7 ng/g
Drug uptake (Lung [3]): 7 ng/g
Drug uptake (Kidney [4]): 13 ng
Drug uptake (Muscle tissue): 2.2 ng
Drug uptake (Kidney [5]): 5 ng
Drug uptake (Stomach): 31 ng/g
Drug uptake (Liver): 60 ng
Drug uptake [6]: 9.8 ng/g
Drug uptake (Kidney [7]): 18 ng
Drug uptake (Lung [8]): 70 ng/g
Drug uptake (Urinary bladder): 8 ng
Drug uptake (Kidney [10]): 25 ng
Drug uptake (Zone of skin): 0 ng
Drug uptake (Heart): 24 ng/g
Drug uptake [11]: 9.5 ng/g
Drug uptake [12]: Not Active
Drug uptake (Spleen): 58 ng
Drug uptake [13]: 17 ng/g
Structure (SMILES): CN1CC2C3=N/C(=C(/c4c(F)c(F)c(S[C@@H]5O[C@H](CO)[C@@H](O)[C@H](O)[C@H]5O)c(F)c4F)C4=N/C(=C(/c5c(F)c(F)c(F)c(F)c5F)c5ccc([nH]5)/C(c5c(F)c(F)c(S[C@@H]6O[C@H](CO)[C@@H](O)[C@H](O)[C@H]6O)c(F)c5F)=C5/C=CC(=N5)C3c3c(F)c(F)c(F)c(F)c3F)C=C4)C2C1 (stereo partly drawn)
pEC50 [1]: 9.00
Activity (4T1): Active
pEC50 [9]: 10.00
Activity (HeLa): Non-toxic
pEC50 (U-251): 9.30
